SMILES strings stand for the structures. The source made the active and inactive calls. The calls are words filed in the database; no cut-off is given here.

Here are results for 1 molecule from ChEMBL document CHEMBL6115033, “Discovery of a Pyrazolopyridinone-Based MYC Inhibitor That Selectively Engages Intracellular c-MYC and Disrupts MYC-MAX Heterodimerization” (J Med Chem, 2025).

Assay [1] has as its system MDA-MB-468. The assay can be described thus: Downregulation of MYC level in human MDA-MB-468 cells at 25 uM by Western blot analysis. The class given is functional, cell-based. The conditions noted are these: time 9-24 hrs. In a few lines:
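MDA-MB-468 cells were exposed to 25 µM over a time course of up to 24 h. MYC and FBXW7 were read by western blot.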
(In western blotting, separated proteins are transferred to a membrane and probed.)

Assay [2] deals with c-Myc/c-Max (Homo sapiens) (UniProt P01106+P61244). The experiment in a line: Disruption of MYC-MAX heterodimerization in human MDA-MB-468 cells incubated for 12 hrs. The class given is cell-based. In a few lines:
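Cells were given 25 µM or DMSO for 0, 3, 5 and 12 h. Cytoplasmic and nuclear lysate fractions were pooled. 2 mg protein was immunoprecipitated with MYC antibody overnight, then protein A/G beads for 4 h at 4 °C. Bound MAX was detected by western blot and quantified relative to MYC; MAX input was also measured.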

The subject of assay [3] is MDA-MB-468. The experiment in a line: Downregulation of CDK1 mRNA expression in human MDA-MB-468 cells at 25 uM incubated for 12 hrs by qRT-PCR analysis. In kind it is functional, cell-based. The method in brief:
(§1)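 Cells (500,000/well) were cultured with or without 25 µM for the indicated time. Total RNA was extracted with TRIzol and reverse-transcribed. qPCR used SYBR green with target-gene primers, reported as ΔΔCT.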
For orientation: Real-time PCR tracks product formation cycle by cycle.

Assay [4] relates to P493-6. The assay can be described thus: Downregulation of CDC25A mRNA expression in human P493-6 cells at 25 uM incubated for 12 hrs by qRT-PCR analysis. The class given is functional, cell-based. In a few lines:
as §1

In assay [5] the test system is MDA-MB-468. The assay can be described thus: Antitumor activity against human MDA-MB-468 cells xenografted in mouse assessed as tumor growth inhibition at 10 mg/kg, po measured at 14 to 26 days by elliptical measurement method based caliper analysis. The conditions noted are these: time 14-26 day. The class given is functional, organism-based. For orientation: A xenograft is tissue or cells of one species grown in another, often human tumour cells in immunodeficient mice.

Assay [6] addresses Myc proto-oncogene protein (Homo sapiens) (UniProt P01106). The assay can be described thus: Binding affinity to MYC in human P493-6 cells assessed as thermal stabilization by measuring melting temperature at 25 uM measured for 2 hrs by CETSA analysis (reference value: 42 degreeC).
The subject of assay [7] is MDA-MB-468. The experiment in a line: Downregulation of E2F1 mRNA expression in human MDA-MB-468 cells at 25 uM incubated for 12 hrs by qRT-PCR analysis. In kind it is functional, cell-based. The method in brief:
as §1

Assay [8] deals with P493-6. The experiment in a line: Downregulation of E2F2 mRNA expression in human P493-6 cells at 25 uM incubated for 12 hrs by qRT-PCR analysis. The class given is functional, cell-based. The method in brief: as §1
The subject of assay [9] is P493-6. The assay can be described thus: Downregulation of CDK2 mRNA expression in human P493-6 cells at 25 uM incubated for 12 hrs by qRT-PCR analysis. The class given is functional, cell-based. In a few lines: as §1
Assay [10] relates to MDA-MB-468. The assay can be described thus: Downregulation of CDK2 mRNA expression in human MDA-MB-468 cells at 25 uM incubated for 12 hrs by qRT-PCR analysis. In kind it is functional, cell-based. In a few lines: as §1
Assay [11] deals with MDA-MB-468. The assay can be described thus: Downregulation of CDK1 mRNA expression in human MDA-MB-468 cells at 25 uM incubated at 48 hrs by qRT-PCR analysis. The class given is functional, cell-based. In a few lines:
as §1

Assay [12] concerns MDA-MB-468. The experiment in a line: Antitumor activity against human MDA-MB-468 cells xenografted in mouse assessed as upregulation of caspase-3 expression at 10 mg/kg, sc measured at 14 to 26 days by IHC analysis. The conditions noted are these: time 14-26 day.
Assay [13] deals with MDA-MB-231. The assay can be described thus: Antiproliferative activity against human MDA-MB-231 cells assessed as cell viability incubated for 96 hrs by MTT assay. In kind it is functional, cell-based. The conditions noted are these: MDA-MB-231, 96 h. The method in brief: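 Adherent cells (2000/well) attached overnight, then exposed to compounds at 0.14–100 µM for 96 h in DMEM with 10% FBS. MTT at 0.5 mg/mL for 4 h in the dark, formazan dissolved in DMSO, absorbance at 570 nm. Compounds were freshly prepared in DMSO, with DMSO below 1%.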

In assay [14] the test system is MDA-MB-468. The experiment in a line: Antitumor activity against human MDA-MB-468 cells xenografted in mouse assessed as reduction in Ki67 expression at 10 mg/kg, sc measured at 14 to 26 days by IHC analysis. The conditions noted are these: time 14-26 day.
The test system of assay [15] is P493-6. The experiment in a line: Induction of apoptosis in human P493-6 cells assessed as effect on cleaved PARP level at 50 uM incubated for 24 hrs.
Assay [16] has as its system MDA-MB-468. The assay can be described thus: Downregulation of CCNA2 mRNA expression in human MDA-MB-468 cells at 25 uM incubated for 12 hrs by qRT-PCR analysis. In kind it is functional, cell-based. In a few lines:
as §1

In assay [17] the test system is MDA-MB-468. The assay can be described thus: Induction of apoptosis in human MDA-MB-468 cells assessed as effect on PARP level at 50 uM incubated for 24 hrs.

Chain of Myc proto-oncogene protein (Homo sapiens) (P01106 whole entry): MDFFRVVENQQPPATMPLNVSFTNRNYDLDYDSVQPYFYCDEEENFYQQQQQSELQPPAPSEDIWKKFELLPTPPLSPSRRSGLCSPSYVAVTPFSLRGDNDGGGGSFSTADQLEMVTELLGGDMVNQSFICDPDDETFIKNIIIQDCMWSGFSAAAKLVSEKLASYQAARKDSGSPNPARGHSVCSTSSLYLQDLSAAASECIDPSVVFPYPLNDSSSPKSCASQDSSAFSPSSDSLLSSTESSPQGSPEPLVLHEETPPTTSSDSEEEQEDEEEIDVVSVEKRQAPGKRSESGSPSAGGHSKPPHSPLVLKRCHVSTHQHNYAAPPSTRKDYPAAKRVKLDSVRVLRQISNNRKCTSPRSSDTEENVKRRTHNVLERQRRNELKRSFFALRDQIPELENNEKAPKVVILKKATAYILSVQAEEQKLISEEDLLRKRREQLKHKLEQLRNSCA
Chain of c-Myc/c-Max (Homo sapiens) (P01106 whole entry): as above
Chain of c-Myc/c-Max (Homo sapiens) (P61244 2-160 partner limits assumed): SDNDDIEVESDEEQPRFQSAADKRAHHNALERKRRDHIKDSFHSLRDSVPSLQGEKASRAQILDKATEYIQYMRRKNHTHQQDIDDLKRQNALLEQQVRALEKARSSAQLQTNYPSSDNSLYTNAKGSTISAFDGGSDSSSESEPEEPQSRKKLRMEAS

Take `N#Cc1cc2c(-c3ccc(Cl)cc3)nn(-c3ccccc3)c2[nH]c1=O`: in assay [1], the Activity entry is “Time-dependent-effect”. In addition, the outcome in [2], in assay [3], in assay [4], in assay [7], in assay [8] and in [9] was Active. Moreover, the result in [10], in [11], in assay [12], in [14], in assay [15] and in [16] was Active. The outcome in [17] was Active. Moreover, in assay [5], the TGI entry is “Active”. In assay [6], the Tm is 38 °C. In addition, the IC50 in assay [13] came to 10.6 µM.

In general, IC50 refers to the concentration at which inhibition is half-maximal.
